Results on 96 compounds are retold here after ChEMBL document CHEMBL4513216, “Probing the Open Global Health Chemical Diversity Library for Multistage-Active Starting Points for Next-Generation Antimalarials” (ACS Infect Dis, 2020).

This data set can be described thus: Toxicity liver stage against HepG2, at 10uM. The class given is cell-based. The arrangement: test concentration 10 uM, cell line HepG2-A16-CD81EGFP. The following applies: human, HepG2-A16-CD81EGFP cells; read-out: INHIBITION
The method in brief:
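Uninfected HepG2-A16-CD81EGFP cells, 3 × 10^3 per well, 1536-well, plated on prespotted compound at 10 μM final, parasite-free screening media added to match infected plates; puromycin 10 μM positive, DMSO 0.5% negative; run in parallel with 48 h PbLuc assay at 37 °C, 5% CO2; viability by CellTiter-Glo luminescence, normalized to controls.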
Turning to `COc1ccc(COCC(=O)N2CCCC(n3cncn3)C2)cc1` (stereo unspecified), the cytotoxicity at 10 µM was -11.1%.
For the compound `CC(C)[C@H]1CN(Cc2c[nH]nn2)C[C@@H]1NC(=O)C1CCOCC1`, the cytotoxicity at 10 µM was 22.3%.
For `CCCN(Cc1nc(-c2ccc(F)c(OC)c2)oc1C)CC1CCCO1` (stereo unspecified) the value was -1.03%.
Regarding `CN(C)C(=O)CCC[S+]([O-])Cc1ccc(F)c(F)c1` (stereo unspecified), the cytotoxicity at 10 µM amounted to 12.2%.
The result for `COc1ccc(C2=Nn3c(CCN)nnc3-c3ccccc3C2)cc1` reads 4.92%; that for `CC(C)N1CC(C(=O)NC(C)(C)CNC(=O)OC(C)(C)C)CC1=O` (stereo unspecified), -9.96%.
The result for `CCCn1c(C)c(CC(=O)NC(C)CO)c2c1CC(C)(C)CC2=O` (stereo unspecified) reads -10.5%; that for `CC(C)n1nc2c(cc1=O)CN(Cc1nc(-c3ccco3)no1)CC2`, 2.35%; that for `CCC(C)NC(=O)CS(=O)(=O)Cc1cc(C)ccc1C` (stereo unspecified), -3.06%.
For `CCOCCN1CCN(C(C)C(=O)Nc2ccnn2C(C)C)CC1` (stereo unspecified) the value was -7.87%.
Turning to `COCc1cnc2n1CCN(C(=O)c1cc3cc(Cl)ccc3o1)C2C` (stereo unspecified), the cytotoxicity at 10 µM is -112%.
The result for `Cc1ccccc1-n1cnnc1SCC1CCCCO1` (stereo unspecified) reads 11.8%; that for `CCC(CNC(=O)CCn1cncn1)N1CCc2ccccc2C1` (stereo unspecified), -137%.
For `O=C(CN1CCOCC1CC(=O)c1ccco1)NCc1ccccn1` (stereo unspecified) the value was -4.92%; for `CCC(=O)c1ccc(Br)cc1NN1c2cc(Br)ccc2C(=O)C1(C)OC` (stereo unspecified), 78.6%.
For `CCCN(CCOC)C(=O)c1cc(Cn2c(C)nc3ccccc32)[nH]n1` the value was 21.8%; for `Cc1nc(C)n(CC2CN(Cc3cccs3)Cc3nccn3C2)n1` (stereo unspecified), -133%.
On to `CCO[C@H]1CC[C@H]2[C@H]1OCCN2C(=O)c1nn(C)c2ccccc12`, for which the cytotoxicity at 10 µM stood at 7.28%.
For `Cc1cccc(CN2CCc3onc(CN(C)C)c3C2)n1` the value was -4.62%; for `CCc1nn(-c2cc(Oc3cccc(C)c3)nc(C)n2)c(N)c1C#N`, -9.8%; for `CCc1csc(C2CCCN(C(=O)c3ccc(OC)nn3)C2)n1` (stereo unspecified), -8.8%.
The result for `Cc1nc(C)n(CC2CCCN(Cc3nc(-c4ccco4)no3)C2)n1` (stereo unspecified) reads -11.5%; that for `CCc1ncncc1C(=O)N1CCCC(n2nc(C)nc2C)C1` (stereo unspecified), -6.54%; that for `Cc1ccc(N2CCCC(NCC3=Cc4ccccc4OC3)C2)nn1` (stereo unspecified), -10.2%.
For `Cn1nnc2cc(C(=O)NS(=O)(=O)c3ccc(F)cc3)ccc21` the value was 5.46%; for `Cc1ccc(-c2cccc(-c3ccn(CCN4CCCC4)n3)c2)nn1`, -8.74%; for `CCn1cc(Cn2cc(Cl)c(N)n2)c(C)n1`, -6.56%.
For the compound `Cc1ccc(C(C)N(C)Cc2nc3c(cnn3C)c(=O)[nH]2)c(C)c1` (stereo unspecified), the cytotoxicity at 10 µM is -12.4%.
The result for `CCOc1ccc(CN2C(=O)CC(C)(C)C2=O)nc1` reads -11.9%; that for `CC(C#N)CN(C)C(=O)CCNC(=O)C(C)(C)C` (stereo unspecified), 0.843%; that for `CCOc1cc(C(=O)N2CCCC(c3noc(C)n3)C2)ccn1` (stereo unspecified), -4.49%.
Take `CC(C)c1nc(N2CCC(N3CCSCC3)CC2)c2cnn(C)c2n1`: the cytotoxicity at 10 µM is -136%.
The result for `Cc1cc(C)nc(C2CCN(C(=O)c3cnc(N(C)C)nc3)C2)n1` (stereo unspecified) reads -18.1%.
The result for `Cc1nc(NC(=O)C(C)N(C)Cc2ccc3c(c2)OCO3)sc1C` (stereo unspecified) reads 0.787%.
For `Cc1ccc(C(=O)N(C)Cc2csc(C)n2)c(=O)[nH]1` the value was 3.97%.
As to `CNC(=O)NC(=O)CNc1cc(C(=O)OC)cc(C(F)(F)F)c1`, the cytotoxicity at 10 µM is -0.0264%.
The result for `Cc1n[nH]c(C)c1-c1nccnc1CC1CCNC1` (stereo unspecified) reads -4.96%; that for `CCn1cc(S(=O)(=O)NCC(OC)c2cccc(Cl)c2)cn1` (stereo unspecified), 10.1%; that for `Cc1ccc2nc(C)cc(NCCNS(=O)(=O)c3cn(C)nc3C)c2c1`, 8.06%.
For `COc1ccc(CNCCc2cc(F)cc3c2OCOC3)c(OC)c1` the value was -3.41%.
For `CC(NC(=O)NCc1ccccn1)c1cccs1` (stereo unspecified), the cytotoxicity at 10 µM was -14.4%.
In the case of `CO[C@@H]1CN(c2ccccc2)S(=O)(=O)[C@@]12CCN(Cc1cncs1)C2`, the cytotoxicity at 10 µM came out at 5.63%.
Turning to `Cc1noc(Cl)c1CC(=O)N1CCCC(n2cccn2)C1` (stereo unspecified), the cytotoxicity at 10 µM is -6.14%.
The result for `O=C(c1cscn1)N1CC[C@H]2C[C@H](c3nnc(C4CC4)o3)O[C@@H]2C1` reads -111%; that for `CCC(NC(=O)NCc1nncn1CC)c1ccc(OC)cc1` (stereo unspecified), 1.97%; that for `Cc1ccccc1CN1CCCN(C(=O)c2ccn(C)c(=O)c2)CC1`, 1.62%.
The result for `Cc1cc2n(n1)[C@@H](C(F)(F)F)C[C@@H](C1CCN(C(=O)C3CC3)CC1)N2` reads -41%.
The result for `CCC(O)CN1CCN(C(=O)c2cccn2Cc2cccnc2)CC1` (stereo unspecified) reads -14.1%; that for `CC(C)c1nc(C2CCCN2C(=O)c2ccc(N(C)C)nn2)no1` (stereo unspecified), -8.11%; that for `Cc1nnc(C(NS(=O)(=O)c2cc(C#N)ccc2C)C(C)C)[nH]1` (stereo unspecified), 4.98%.
`CCC[C@H]1CN(S(=O)(=O)c2ccc(-c3c(C)noc3C)s2)C[C@@H]1N`: the cytotoxicity at 10 µM came out at 8.4%.
The result for `CCSc1cc(C(=O)NCCNC(=O)N(C)C)ccn1` reads -3.63%; that for `Cc1ccnc2c1NC(=O)CN2C(=O)CCc1cccs1`, -19.5%.
The result for `COc1ccc(-n2nnc(C(N)=O)n2)cc1` reads 8.13%; that for `COc1ccc(NC(=O)NCC(O)c2ccccc2F)c(OC)c1` (stereo unspecified), 3.22%; that for `COc1ccc(C(=O)NCCCn2ccnc2)c(OC)n1`, 4.99%.
`OCC(O)CSCc1ccc(Cl)cc1Cl` (stereo unspecified): the cytotoxicity at 10 µM is -148%.
As to `COc1ccc(C[C@H]2CN(C(=O)C3CC3)CC[C@H]2OC)cc1`, the cytotoxicity at 10 µM came out at 2.67%.
For `CN(Cc1c(F)cccc1Cl)C(=O)Cn1cnc(C#N)n1` the value was -5.5%.
The result for `Cc1cnn(CC2CN(c3nnc(C)c(C)c3C#N)CCO2)c1` (stereo unspecified) reads -5.25%.
For `Cc1ccoc1C(=O)N1CCCC(CNS(C)(=O)=O)C1` (stereo unspecified) the value was -23.4%; for `CC(C)(NS(C)(=O)=O)C(=O)NCCc1csc2ccccc12`, 0.694%.
Regarding `CCOc1ccc(C(=O)N2CCC(Oc3ccccc3)(C(=O)O)CC2)o1`, the cytotoxicity at 10 µM came to 14.1%.
The result for `O[C@H]1CN(Cc2cc3ccccc3o2)CC[C@@]12CCCO2` reads -21.9%; that for `O=C(c1ccsc1)N1CCc2c(CN3CCCC3)n[nH]c2C1`, 5.04%.
The result for `Cc1ccc2c(c1)OC(C)(C)CC2NC(=O)C1CCN(C)CC1` (stereo unspecified) reads -1.71%; that for `Cc1cc(C)c2c(N(C)CC3CCOC3)ncnc2n1` (stereo unspecified), -146%; that for `CC(C)Cc1noc(CN(C)C(=O)C2COc3ccccc3C2)n1` (stereo unspecified), -9.12%.
The result for `CCOCc1nc2c(c(NC(CC)c3ccncc3)n1)CCNCC2` (stereo unspecified) reads -0.0944%; that for `Cc1ccc(CNC(=O)NC2CCCN(c3ncccn3)C2)cn1` (stereo unspecified), 3.08%; that for `c1cnnc(-c2noc(COCC3CCCO3)n2)c1` (stereo unspecified), 2.66%.
As for `Cc1ccc(CC(=O)N2CC[C@@H]3NC(=O)CC[C@@H]32)cc1`, the cytotoxicity at 10 µM was determined as 1.49%.
For `c1ccc(-c2nc(CN3CCn4c(nnc4C4CC4)C3)co2)cc1` the value was -2.18%; for `Cc1cnn(CC2CCCCN2C(=O)c2ccc(C#N)c(C)n2)c1` (stereo unspecified), -1.18%.
`COCCN(Cc1cnn(C)c1)CC1CCN(C(C)C)CC1`: the cytotoxicity at 10 µM was -9%.
The result for `NC1CCN(C2CCN(c3ccc(-c4ccco4)cc3)CC2)CC1` reads 1.03%; that for `Cc1ccc([C@@H]2CN(C(=O)c3cccnn3)C[C@H]2NC(=O)C2CC2)cc1`, -17.7%.
The result for `C[C@@H]1CN(Cc2cc3ccccc3n2C)CC[C@@]1(O)C1CC1` reads -2.07%.
For `CN1C[C@@H](c2cccc(F)c2)[C@H]2[C@H]1CCCCCN2C(=O)C1CC1` the value was 4.21%.
With `Cc1cc(CNC2(CO)CCOCC2)ccc1Br`, the cytotoxicity at 10 µM was determined as 17.4%.
For `Cc1ccc(CC(=O)NCC(Cc2ccc(F)cc2)C(N)=O)cn1` (stereo unspecified) the value was 12%.
For `c1csc(SCC2CN=C(N3CCOCC3)S2)c1` (stereo unspecified) the value was 10.3%; for `CSc1ccc(CN(CCO)C(=O)CCc2ccc(O)cc2)cc1`, -0.711%; for `CN(Cc1noc2c1CCCC2)C(=O)CN1C(=O)CSc2ccccc21`, -40.5%.
As for `CC(C)SCCNC(=O)c1cccc2ccnn12`, the cytotoxicity at 10 µM is -51.6%.
The result for `O=C(c1ccco1)N1CC2(CCNCC2)c2cc(Cl)ccc21` reads 0.199%; that for `CC(NCCN1CCN(C(=O)C2CCCC2)CC1)c1ccccn1` (stereo unspecified), -2.17%; that for `COCC(NC(=O)c1ccoc1)c1ccc(C)o1` (stereo unspecified), 3.6%.
For `O=C(OCc1cccc(F)c1)c1cccc(C(=O)N2CCCC2)n1` the value was -1.6%.
The result for `O=C([C@H]1COC[C@H]2CN(CC3CCCC3)C[C@H]21)N1CCOCC1` reads 20.5%; that for `COCCNc1nc2c(c(NCCc3cccs3)n1)CCNCC2`, 3.96%.
Turning to `COc1ccc2c(c1)C(C(=O)N(C)CCCc1nccn1C)CC(=O)N2` (stereo unspecified), the cytotoxicity at 10 µM is -56%.
Turning to `Cc1cc(N2CCCC(O)(CN(C)C(=O)CCN)C2)c2cnccc2n1` (stereo unspecified), the cytotoxicity at 10 µM was -1.49%.
The result for `CCCS(=O)(=O)N1CCOCC2(CCN(c3ccccn3)C2)C1` (stereo unspecified) reads 2.42%.
The result for `Cc1ccc(CN2CCC3(CC(C(=O)NCC4CC4)=NO3)C2)s1` (stereo unspecified) reads 5.92%; that for `COCCNC(=O)C1CN(Cc2ccncc2)Cc2ccnn2C1` (stereo unspecified), -83%.
